Source: PubChem BioAssay
Rows were chosen to be rich in hits. Some 1.8% of all compounds tested hit in one or more screens of this group.
UHRF1 binding = human UHRF1 methylated DNA binding inhibitors; Q96T88; UHRF1 binding to methylated oligo, TR-FRET; inhibition, % at 4.4 µM; 0.75% of 370,000 active; AID 687016; in the data active = inhibition above about 21%;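 note: UHRF1 SRA domain binding a hemimethylated CpG hairpin DNA probe; 0% = median of test compound wells and 100% = reference inhibitor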
TDP2 absorb = TDP2 (human) inhibition, absorbance primary screen. O95551. recombinant TDP2, T5PNP hydrolysis, p-nitrophenol absorbance 415 nm. inhibition, % at 12.8 µM. 0.34% of 370,000 active;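 active = inhibition above the mean of all tested compounds plus 3 SD, set per campaign, cut at about 25% in these data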;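 note: 0% = DMSO with enzyme and 100% = buffer with substrate but no TDP2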
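test system = human TDP2 enzyme | input = TDP2 enzyme at 120 nM final | medium = 50 mM Tris-HCl pH 7.5 with Mg2+, KCl, DTT, BSA | also added = T5PNP substrate, 5 mM | times = 2 h at 37 °C | technique = epi absorbance | benchmarks = high control without enzyme, low control DMSO plus TDP2 | replication = each compound tested once, singlicate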
MBD2 inh = MBD2-methylated oligo binding inhibition. Q9UBB5. TR-FRET, MBD2 binding to methylated oligonucleotide. 0.31% of 370,000 active. inhibition, % at 4.4 µM; in the data active = inhibition above about 13%
Target sequence (Q9UBB5 whole entry, looked up): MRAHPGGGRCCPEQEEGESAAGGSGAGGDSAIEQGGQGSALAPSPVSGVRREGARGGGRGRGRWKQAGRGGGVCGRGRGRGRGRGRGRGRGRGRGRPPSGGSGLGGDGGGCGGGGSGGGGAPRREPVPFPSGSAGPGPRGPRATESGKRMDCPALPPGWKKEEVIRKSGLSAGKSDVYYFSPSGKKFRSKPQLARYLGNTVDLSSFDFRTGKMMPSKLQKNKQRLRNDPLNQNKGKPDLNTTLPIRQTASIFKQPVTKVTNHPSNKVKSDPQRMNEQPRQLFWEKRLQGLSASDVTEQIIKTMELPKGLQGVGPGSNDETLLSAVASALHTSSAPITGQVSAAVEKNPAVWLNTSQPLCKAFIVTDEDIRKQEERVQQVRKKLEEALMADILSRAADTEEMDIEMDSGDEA
HCV core dimer = blocks dimerization of HCV core protein | TR-FRET GST/Flag-core106 dimerization, 1536-well | inhibition, % at 5 µM | 0.33% of 300,000 active;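 active = inhibition above the mean of all tested compounds plus 3 SD, set per screening campaign, cut at about 45% in these data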
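test system = GST/Flag-tagged HCV core106 proteins | probe or stimulus = Eu donor and XL665 acceptor anti-tag antibodies | times = compound-protein-antibody incubation 4 h at 22.5 °C | signal = TR-FRET, excitation 340 nm, emission 617 and 671 nm | measure = percent inhibition of core106 dimerization signal | controls = wells lacking GST-core106 and wells with excess unlabelled core106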
LEDGF integ inh = blocks HIV-1 LEDGF/p75-dependent DNA integration; inhibition, % at 3.7 µM; 0.64% of 370,000 active; TR-FRET IN-LEDGF/p75 DNA integration, Eu/Cy5; AID 743269;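 active = inhibition above the screen-wide mean plus 3 SD, cut at about 13% in these data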;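 note: signal is the Cy5 over europium emission ratio at 671 and 618 nm; 0% = plate median of compound wells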
IN multimer act = HIV-1 integrase multimerization activation, counter-screen | shares compounds with LEDGF integ inh | AID 1053131 | activation, % at 7.7 µM | TR-FRET HIV-1 integrase multimerization, biochemical | 17% of 2,000 active; in the data active = activation above about 8.9%
TR-FRET interf = counter-screen for LEDGF/p75 integration inhibitors: TR-FRET optical interference | shares compounds with LEDGF integ inh | TR-FRET optical interference counterscreen, HIV-1 IN multimerization | inhibition, % at 7.7 µM | 2,000 tested, under 10 active;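 active = inhibition above the mean over all tested compounds plus 3 SD, which no compound reached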;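 note: 0% = integrase with antibodies and DMSO and 100% = antibodies without integrase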
IN-LEDGF confirm = LEDGF/p75-dependent HIV-1 integration inhibition, confirmation | shares compounds with LEDGF integ inh | TR-FRET LEDGF/p75-dependent HIV-1 integration, biochemical | inhibition, % at 3.7 µM | 36% of 2,000 active | AID 1053136; in the data active = inhibition above about 14%
Numbers without * were called inactive; / = not tested or not shown.

SMILES	UHRF1 binding	TDP2 absorb	MBD2 inh	HCV core dimer	LEDGF integ inh	IN multimer act	TR-FRET interf	IN-LEDGF confirm
CCCC[C@H]1C2CC(OC(=O)Nc3cc(C)cc(C)c3)C(C2)[C@H]2CCCCN21 (some centres not stated)	-1	5	0	/	-4	/	/	/
CC(C)CCOP(=O)(c1ccc(N(C)C)cc1)C(O)c1ccccc1F (configuration not stated)	-1	4	4	-3	21*	-2	8	-3
C=CCn1c(N)c(C(=O)NCCC2=CCCCC2)sc1=S	4	3	1	-6	19*	5	-25	-1
Cc1oc(-c2ccc(Cl)cc2)nc1CS(=O)CC(=O)NCCCN1CCOCC1 (configuration not stated)	2	2	1	6	18*	0	2	-7
Cn1cc(Br)c(NS(=O)(=O)c2ccc(Cl)s2)n1	1	2	1	-3	25*	1	-4	-4
CC(C)CSc1nnc(-c2ccco2)n1C	1	-4	5	/	23*	-3	13	0
CN(C)CCN1CCN(C2CN(Cc3cn(Cc4cccc(C(F)(F)F)c4)nn3)S(=O)(=O)C2)CC1 (configuration not stated)	18	8	11	/	8	/	/	/
CCCn1c2ccccc2c2nnc(SCCN3CCOCC3)nc21	-7	-12	-9	5	20*	-2	8	5
COc1ccc(-c2cnc3c(NC=O)cc(-c4ccoc4)cn23)cc1OC	-6	-16	-6	/	28*	-1	3	5
COc1ccc(NC(=O)/C(C#N)=C/c2ccc(-c3ccccc3C(=O)O)o2)cc1	-5	-23	-1	-3	2	/	/	/
CN1Cc2nnn(Cc3ccccc3)c2-c2ccccc2S1(=O)=O	0	5	2	/	-2	/	/	/
Cc1ncc(CO)c2c1Oc1nc(-c3ccccc3)nc(SCC(=O)Nc3cccc(O)c3)c1C2	-2	2	0	32	8	/	/	/
CCN1CCN(Cc2ccc(NC(=O)c3cccc(-c4ccc5nc(NC(=O)C6CC6)sc5n4)c3)cc2C(F)(F)F)CC1	-1	2	2	/	-1	/	/	/
CN(C(=O)COC(=O)c1cncc(Br)c1)C1CCCCC1	3	8	7	/	16*	-2	8	-3
COCC(=O)N[C@@H]1C[C@@H]2O[C@H](CO)CC[C@@H]2O[C@@H]1CCc1ccc(-c2ccccc2)cc1	6	4	6	/	-3	/	/	/
C=CCN1CCN(C(c2ccccc2)c2nnnn2CCC(C)C)CC1 (configuration not stated)	0	11	1	2	56*	-4	16	-1
COC(=O)[C@]12C[C@H](CC(=O)NCC34CC5CC(CC(C5)C3)C4)C(=O)N(CCC3=CCCCC3)C1=C[C@H](C1CCCC1)O[C@@H]2C	3	0	1	/	-1	/	/	/
Cc1cccc(NC(=O)CN2C(=O)N/C(=C\c3ccccc3OCc3ccc(C(=O)O)cc3)C2=O)c1	1	-17	3	-6	17*	-3	14	8
O=C(NCCc1ccccn1)c1ccc2c(c1)ncn2C1CCCCC1	0	6	-2	/	0	/	/	/
CC(C)(C)C(=O)OC12CCCN(C1)/C(=C/c1ccccc1)C2 (configuration not stated)	3	-1	-2	/	-2	/	/	/
CCN(Cc1ccccc1)c1cc2c(c3c1ccn3C)C1CCC2O1 (configuration not stated)	-2	13	2	/	13*	1	-7	-10
Cc1cc(NS(=O)(=O)c2ccc(NC(=O)Cc3ccc(Cl)c(F)c3)cc2)no1	0	-3	-1	/	0	/	/	/
COc1ccc(NC(=O)N[C@@H](CCSC)C(=O)O)cc1Cl	-1	2	-3	-3	81*	-2	13	2
O=C(OC1CC2CC1[C@H]1CCCCN1C2=O)N1CCC(c2ccccc2)CC1 (some centres not stated)	4	3	1	/	23*	0	0	1
C[C@H]1C(C(=O)N(C)C2CCCCC2)=Cc2c(n(-c3ccc(F)cc3)c(=O)n2CCCOc2ccccc2)C=C1c1ccccc1	1	-4	4	/	44*	0	-1	17*
Nn1c(SCC(=O)Nc2nccs2)nnc1-c1cc(-c2ccc(F)cc2)n[nH]1	-1	0	-5	/	-1	/	/	/
Cc1cccc(N2C(=O)CS/C2=N\NC(=O)c2cccnc2)c1C	4	-8	0	2	7	/	/	/
O=C(O)c1cc(-c2ccco2)nn1-c1cccc(Cl)c1	28*	-1	6	11	15*	1	-4	11
Clc1cccc(Cc2c(C3CCCCC3)nc3ccc(Cl)cn23)c1	9	3	0	/	-3	/	/	/
